Legend:
[1] = molecular target: T1, Glutamate carboxypeptidase 2 (Homo sapiens, UniProt Q04609); experiment: Binding affinity to PSMA in human LNCaP cells after 45 mins in presence of 68Ga-labeled PSMA-10 by gamma counting assay; type: cell-based
Target sequence in this assay (Q04609 whole entry): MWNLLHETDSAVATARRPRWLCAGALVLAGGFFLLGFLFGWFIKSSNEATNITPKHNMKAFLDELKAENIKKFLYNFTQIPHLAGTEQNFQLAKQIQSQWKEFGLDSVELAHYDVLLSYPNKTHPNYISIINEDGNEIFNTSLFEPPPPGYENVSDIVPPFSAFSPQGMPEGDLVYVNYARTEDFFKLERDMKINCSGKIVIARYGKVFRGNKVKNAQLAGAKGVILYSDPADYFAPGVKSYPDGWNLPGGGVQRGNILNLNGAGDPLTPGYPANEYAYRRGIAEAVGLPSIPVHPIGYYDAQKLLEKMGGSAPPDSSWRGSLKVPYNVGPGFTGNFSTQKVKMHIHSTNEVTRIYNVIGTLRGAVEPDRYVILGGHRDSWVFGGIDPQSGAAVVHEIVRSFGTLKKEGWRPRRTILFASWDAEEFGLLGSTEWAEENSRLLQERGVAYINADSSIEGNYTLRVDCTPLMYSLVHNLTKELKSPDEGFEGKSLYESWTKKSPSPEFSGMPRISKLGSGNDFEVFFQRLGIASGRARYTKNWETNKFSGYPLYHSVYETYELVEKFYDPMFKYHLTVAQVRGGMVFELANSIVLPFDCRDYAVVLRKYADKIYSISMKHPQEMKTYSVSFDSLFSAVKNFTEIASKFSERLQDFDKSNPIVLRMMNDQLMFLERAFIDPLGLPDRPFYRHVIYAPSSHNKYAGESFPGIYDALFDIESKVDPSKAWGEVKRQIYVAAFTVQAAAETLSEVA

[2] = Retention time of the compound by HPLC; type: physicochemical
[3] = Distribution coefficient, logD of the compound at pH 7.4 in n-octanol/0.1 M HEPES by shake flask method; type: physicochemical
Method in brief: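 Radiolabelled compound shaken to equilibrium in n-octanol / 0.1 M HEPES pH 7.4. Aliquots of both phases gamma-counted and logD calculated from the phase ratio. Mean ± SD.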

[4] = molecular target: T1, Glutamate carboxypeptidase 2; experiment: Inhibition of PSMA in human LNCaP cells assessed as cell surface binding per 10^6 cells using 177Lu-labeled compound after 45 mins by gamma counting analysis; type: cell-based
Method in brief: (§1)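 LNCaP cells (10^5/well) seeded on poly-L-lysine 24 h before. Incubated 45 min at 37 °C with 32 nM 177Lu-labelled compound (25 GBq/µmol) in Opti-MEM, with or without 500 µM 2-PMPA as blocker. Four ice-cold PBS washes, surface fraction stripped with 50 mM glycine pH 2.8, internalized fraction released by 0.3 M NaOH lysis. Both fractions gamma-counted, specific values given as %IA/10^6 cells. Triplicate.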
Target sequence in this assay (Q04609 whole entry, looked up): as the sequence (Q04609 whole entry) above

[5] = molecular target: T1, Glutamate carboxypeptidase 2; experiment: Inhibition of PSMA in human LNCaP cells assessed as specific internalization per 10^6 cells using 177Lu-labeled compound after 45 mins by gamma counting analysis; type: cell-based; method in brief: as §1
Target sequence in this assay (Q04609 whole entry, looked up): as the sequence (Q04609 whole entry) above

[6] = Drug uptake in iv dosed BALB/c athymic nude mouse tumor xenografted with human LNCaP cells treated with 68Ga-labeled compound measured after 1 hr by microPET imaging analysis; type: ADME, organism-based; details: in vivo
Method in brief: (§2)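 Male BALB/c nu/nu mice, 6–8 weeks old, with subcutaneous LNCaP xenografts (6 × 10^6 cells in 50% Matrigel, right trunk) of about 1 cm. Tail-vein injection of 68Ga-labelled compound (~30 MBq, 0.5 nmol) under sevoflurane. Dynamic µPET: 60 min emission scan, then 100–120 min scan. SUVmean for tumor, muscle and kidney at 1 h; tumor/muscle ratio. One animal per compound.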

[7] = Drug uptake in iv dosed BALB/c athymic nude mouse muscle xenografted with human LNCaP cells treated with 68Ga-labeled compound measured after 1 hr by microPET imaging analysis; type: ADME, organism-based; details: in vivo; method in brief: as §2
[8] = Drug uptake in iv dosed BALB/c athymic nude mouse kidney xenografted with human LNCaP cells treated with 68Ga-labeled compound measured after 1 hr by microPET imaging analysis; type: ADME, organism-based; details: in vivo; method in brief: as §2
[9] = Ratio of drug uptake in tumor to muscle in iv dosed BALB/c athymic nude mouse xenografted with human LNCaP cells treated with 68Ga-labeled compound measured after 1 hr by microPET imaging analysis; type: ADME, organism-based; details: in vivo; method in brief: as §2
[10] = Drug uptake in iv dosed BALB/c athymic nude mouse tumor xenografted with human LNCaP cells treated with 68Ga-labeled compound measured upto 120 mins by microPET imaging analysis; type: ADME, organism-based; details: in vivo, 2 h; method in brief: as §2
[11] = Binding affinity to human serum protein after 1 hr by gel filtration method; type: ADME

SMILES | Ki [1] [µM] | Retention_time [2] [min] | logD [3] | specific cell surface binding (% of applied activity per 10^6 cells) [4] [%] | specific internalization (% of added activity per 10^6 cells) [5] [%] | SUV [6] | SUV [7] | SUV [8] | Ratio [9] | Drug uptake [10] | PB [11]
O=C(O)CC[C@H](NC(=O)N[C@@H](CCCCNC(=O)c1ccc(CNC(=O)[C@H](Cc2ccc3ccccc3c2)NC(=O)[C@H]2CC[C@H](CNC(=O)CN3CCN(CC(=O)O)CCN(CC(=O)O)CCN(CC(=O)O)CC3)CC2)cc1)C(=O)O)C(=O)O | – | 2.7 | – | – | – | Not Determined(Unstable) | Not Determined(Unstable) | Not Determined(Unstable) | Not Determined(Unstable) | – | –
O=C(O)CC[C@H](NC(=O)N[C@@H](CCCCNC(=O)[C@H](Cc1ccc2ccccc2c1)NC(=O)CN1CCN(CC(=O)O)CCN(CC(=O)O)CCN(CC(=O)O)CC1)C(=O)O)C(=O)O | 0.0286 | 2.71 | -2.03 | 1.68 | 1.77 | 0.31 | 0.2 | 4.79 | 1.6 | – | –
O=C(O)CC[C@H](NC(=O)N[C@@H](CCCCNC(=O)[C@H]1CC[C@H](CNC(=O)[C@H](Cc2ccc3ccccc3c2)NC(=O)CN2CCN(CC(=O)O)CCN(CC(=O)O)CCN(CC(=O)O)CC2)CC1)C(=O)O)C(=O)O | 0.0177 | 2.48 | -1.44 | 1.09 | 0.13 | 0.39 | 0.11 | 3.62 | 3.5 | Not Active | –
O=C(O)CC[C@H](NC(=O)N[C@@H](CCCCNC(=O)[C@H](Cc1cccc2ccccc12)NC(=O)[C@H]1CC[C@H](CNC(=O)CN2CCN(CC(=O)O)CCN(CC(=O)O)CCN(CC(=O)O)CC2)CC1)C(=O)O)C(=O)O | 0.0128 | 2.59 | -1.95 | 6.58 | 0.9 | 0.29 | 0.08 | 2.15 | 3.6 | Not Active | –
O=C(O)CC[C@H](NC(=O)N[C@@H](CCCCNC(=O)[C@H]1CC[C@H](CNC(=O)[C@H]2CC[C@H](CNC(=O)CN3CCN(CC(=O)O)CCN(CC(=O)O)CCN(CC(=O)O)CC3)CC2)CC1)C(=O)O)C(=O)O | 0.021 | 2.08 | -1.12 | 3.88 | 1.43 | 0.3 | 0.13 | 4.29 | 2.3 | Not Active | Not Active
O=C(O)CC[C@H](NC(=O)N[C@@H](CCCCNC(=O)[C@H]1CC[C@H](CNC(=O)c2ccc(CNC(=O)CN3CCN(CC(=O)O)CCN(CC(=O)O)CCN(CC(=O)O)CC3)cc2)CC1)C(=O)O)C(=O)O | 0.0247 | 2.07 | -1.43 | 4.49 | 2.7 | 0.54 | 0.14 | 8.1 | 3.9 | Not Active | Not Active
O=C(O)CC[C@H](NC(=O)N[C@@H](CCCCNC(=O)[C@@H](Cc1ccc2ccccc2c1)NC(=O)[C@H]1CC[C@H](CNC(=O)CN2CCN(CC(=O)O)CCN(CC(=O)O)CCN(CC(=O)O)CC2)CC1)C(=O)O)C(=O)O | 0.00886 | 2.56 | -2.02 | 12.2 | 7.18 | 0.69 | 0.27 | 3.98 | – | Active | –
O=C(O)CC[C@H](NC(=O)N[C@@H](CCCCNC(=O)[C@H]1CC[C@H](CNC(=O)[C@H]2CC[C@H](CNC(=O)[C@H]3CC[C@H](CNC(=O)CN4CCN(CC(=O)O)CCN(CC(=O)O)CCN(CC(=O)O)CC4)CC3)CC2)CC1)C(=O)O)C(=O)O | 0.0194 | 2.28 | -1.98 | 0.23 | 0.03 | 0.18 | 0.21 | 2.91 | 0.9 | Not Active | –
O=C(O)CC[C@H](NC(=O)N[C@@H](CCCCNC(=O)[C@H]1CC[C@H](CNC(=O)CN2CCN(CC(=O)O)CCN(CC(=O)O)CCN(CC(=O)O)CC2)CC1)C(=O)O)C(=O)O | 0.00933 | 1.81 | -0.91 | 4.14 | 1.24 | 0.23 | 0.15 | 6.86 | 1.5 | Not Active | –
O=C(O)CC[C@H](NC(=O)N[C@@H](CCCCNC(=O)[C@H](Cc1ccc2ccccc2c1)NC(=O)[C@H]1CC[C@H](CNC(=O)CN2CCN(CC(=O)O)CCN(CC(=O)O)CCN(CC(=O)O)CC2)CC1)C(=O)O)C(=O)O [VIPIVOTIDE TETRAXETAN] | – | 2.63 | -2 | 11.4 | 16.2 | 0.59 | 0.07 | 2.87 | – | Active | Not Active
O=C(O)CCc1ccc(O)c(CN(CCN(CC(=O)O)Cc2cc(CCC(=O)NCCCCCC(=O)NCCCC[C@H](NC(=O)N[C@@H](CCC(=O)O)C(=O)O)C(=O)O)ccc2O)CC(=O)O)c1 [GOZETOTIDE] | 0.012 | 1.69 | -1.71 | 10.6 | 9.47 | – | – | – | 4.9 | – | –

More lines, now with the values ahead:

Ki [1] [µM] | Retention_time [2] [min] | logD [3] | specific cell surface binding (% of applied activity per 10^6 cells) [4] [%] | specific internalization (% of added activity per 10^6 cells) [5] [%] | SUV [6] | SUV [7] | SUV [8] | Ratio [9] | Drug uptake [10] | PB [11] | SMILES
0.0005 | 2.59 | -1.98 | 4.93 | 2.22 | 0.63 | 0.23 | 6.57 | 2.7 | Active | – | O=C(O)CC[C@H](NC(=O)N[C@@H](CCCCNC(=O)[C@H](Cc1ccc(-c2ccccc2)cc1)NC(=O)CN1CCN(CC(=O)O)CCN(CC(=O)O)CCN(CC(=O)O)CC1)C(=O)O)C(=O)O
0.00751 | 1.78 | -1.94 | 14.3 | 3.66 | 0.56 | 0.1 | 3.16 | 5.6 | Active | – | O=C(O)CC[C@H](NC(=O)N[C@@H](CCCCNC(=O)c1ccc(CNC(=O)c2ccc(CNC(=O)CN3CCN(CC(=O)O)CCN(CC(=O)O)CCN(CC(=O)O)CC3)cc2)cc1)C(=O)O)C(=O)O
0.00197 | 1.56 | -1.99 | 8.54 | 5.11 | 0.28 | 0.13 | 2.68 | 2.2 | Active | – | O=C(O)CC[C@H](NC(=O)N[C@@H](CCCCNC(=O)c1ccc(CNC(=O)CN2CCN(CC(=O)O)CCN(CC(=O)O)CCN(CC(=O)O)CC2)cc1)C(=O)O)C(=O)O
0.00631 | 2.58 | -1.88 | 9.07 | 2.99 | 0.14 | 0.07 | 2.26 | 2 | – | – | O=C(O)CC[C@H](NC(=O)N[C@@H](CCCCNC(=O)[C@H](Cc1ccc2ccccc2c1)NC(=O)CCCCCNC(=O)CN1CCN(CC(=O)O)CCN(CC(=O)O)CCN(CC(=O)O)CC1)C(=O)O)C(=O)O
0.00619 | 2.44 | -2.12 | 25.2 | 6.86 | 0.52 | 0.25 | 2.21 | 2.1 | Active | – | O=C(O)CC[C@H](NC(=O)N[C@@H](CCCCNC(=O)c1ccc(CNC(=O)c2ccc(CNC(=O)c3ccc(CNC(=O)c4ccc(CNC(=O)CN5CCN(CC(=O)O)CCN(CC(=O)O)CCN(CC(=O)O)CC5)cc4)cc3)cc2)cc1)C(=O)O)C(=O)O
